Screening data: PubChem BioAssay, Johns Hopkins Ion Channel Center
MrgX1 antag = blocks BAM8-22 activation of human MrgX1 receptor; B-score at 10 µM; Q96LB2; AID 588676; MRGX1-HEK293 calcium flux, Fluo-4, BAM8-22 antagonism; hits give low values; 310,000 compounds, 1.3% hits;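 active = calcium-response B-score plate-corrected more than 3 library SD below zero, starting fluorescence within 5 deviations, no agonist response on first addition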;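 also: peak minus trough fluorescence over baseline after final BAM8-22 challenge near maximal dose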
Target sequence (Q96LB2 whole entry, looked up): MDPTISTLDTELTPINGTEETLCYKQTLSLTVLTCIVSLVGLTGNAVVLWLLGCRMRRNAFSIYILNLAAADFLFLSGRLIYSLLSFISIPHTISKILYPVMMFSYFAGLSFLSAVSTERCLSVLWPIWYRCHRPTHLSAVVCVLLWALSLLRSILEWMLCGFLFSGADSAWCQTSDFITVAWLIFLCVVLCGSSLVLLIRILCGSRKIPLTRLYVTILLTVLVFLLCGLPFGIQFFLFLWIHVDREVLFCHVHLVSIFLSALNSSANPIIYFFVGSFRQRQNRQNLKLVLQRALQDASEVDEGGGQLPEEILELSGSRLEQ
RGS4 block = inhibitors of human RGS4; P49798; HEK293 M3R/RGS4 inducible, Fluo-4 calcium flux; hits give high values; triggered by carbachol at its EC20; B-score at 10 µM; 310,000 compounds, 0.45% hits;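 active = B-score, a plate-corrected calcium signal, over three deviations above library mean, with baseline fluorescence within five deviations of library mean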;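 also: RGS4 expression induced by doxycycline in cells with stable M3 receptor; B-score is computed from the integrated fluorescence ratio over baseline after carbachol; higher B-score means a larger calcium signal and so more RGS4 inhibition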
Target sequence (P49798 whole entry, looked up): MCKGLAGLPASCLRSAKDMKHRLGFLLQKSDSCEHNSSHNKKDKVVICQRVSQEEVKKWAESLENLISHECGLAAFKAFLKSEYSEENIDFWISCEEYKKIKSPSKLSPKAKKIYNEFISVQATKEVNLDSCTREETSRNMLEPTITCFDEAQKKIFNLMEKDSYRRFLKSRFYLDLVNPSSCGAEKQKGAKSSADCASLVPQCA
RGS4 pot = RGS4 potentiation or activation; HEK293 M3R/inducible RGS4, carbachol calcium flux Fluo4; hits give low values; B-score at 10 µM; 310,000 compounds, 0.92% hits; AID 463111;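 active = B-score of the integrated calcium signal more than 4 SD below the library mean, with starting fluorescence not abnormally high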;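 also: negative B-score means reduced calcium response which marks RGS4 activation or potentiation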
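Reagent: ECmax carbachol challenge; Test system: M3R-expressing HEK293 line, RGS4 induced by doxycycline; Schedule: overnight RGS4 induction, 30 min dye load 37 °C, 20 min compound RT; Detection: calcium dye Fluo4 fluorescence; Read-out: Agonist-evoked peak-minus-minimum fluorescence over baseline, integrated ratio, B score.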
MrgX1 ag = agonists of human MrgX1 receptor; 310,000 compounds, 0.44% hits; MrgX1-HEK293 cells, Fluo-4 calcium fluorescence, agonist mode; hits give high values; AID 588627; B-score at 10 µM;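 active = calcium response B-score plate-corrected fluorescence ratio at least 3 library SD, with starting fluorescence B-score inside 5 SD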
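Test system: Stable human MrgX1 HEK293 cell line | Schedule: Overnight plating before 1 h dye loading | Read-out basis: Baseline-normalised fluorescence change ratio, B-scored | Detection: Kinetic calcium dye fluorescence, Fluo-4 NW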
MrgX1 allo act = allosterically activates human MrgX1 receptor signaling | B-score at 10 µM | MrgX1-HEK293, Fluo-4 calcium flux, FDSS; hits give high values | AID 588675 | 310,000 compounds, 0.63% hits | Q96LB2;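 active = plate-corrected calcium response at least 3 library SD above typical, normal starting fluorescence, not activating the receptor alone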;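 also: compound read alongside a low EC10 to EC30 dose of BAM8-22 agonist; peak minus trough fluorescence over baseline measured at the second addition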
Numbers without * were called inactive; i = inactive; · = no result shown. Only some compounds are listed: those with a hit (about 3.5% of all), similar ones and a draw of the others.

SMILES	MrgX1 antag	RGS4 block	RGS4 pot	MrgX1 ag	MrgX1 allo act
C=CCN1C(=O)S/C(=C/c2ccsc2)C1=O	i	i	i	i	i
Clc1ccc2c(c1)CCc1cccnc1C2=C1CCNCC1	i	i	-7.2*	i	i
CN1CC=C2C(C#N)=C(N)C(C#N)(C#N)C(c3cccc(Cl)c3Cl)C2C1 (configuration not stated)	-5.5*	i	i	i	i
Cc1cc(Cl)c(S(=O)(=O)N/N=C/c2ccc3c(c2)OCO3)c(Cl)c1	i	i	-8.2*	i	i
COC(=O)C1=CN(C2CC2)C=C(C(=O)OC)C1c1ccc(C(=O)OC)cc1	i	i	i	i	i
CNC(=O)C1CC(=O)N(CCc2ccc(OC)cc2)C(=Nc2ccc(OC)cc2)S1 (configuration not stated)	i	i	i	i	i
Cc1ccc(S(=O)(=O)N2[C@@H](c3ccc(F)cc3)C(C(=O)O)=CC[C@H]2c2ccc3c(c2)OCO3)cc1	i	·	·	i	9.5*
CCOc1cc(N(CC)CC)ccc1/C=C(/C#N)c1nc2ccccc2[nH]1	i	i	i	79*	i
COc1cccc(C2c3c(-c4ccccc4O)n[nH]c3C(=O)N2Cc2ccco2)c1 (configuration not stated)	i	i	i	i	i
Cn1ncc(Cl)c1C(=O)Nc1ccc(CN2CCCCC2)cc1	i	i	i	i	i
COc1ccc(OC)c(NC(=O)c2[nH]c(C)c(C(C)=O)c2C)c1	i	i	i	i	i
Cc1nc(C(=O)Nc2cc(Cl)ccc2Cl)nn1-c1cc(OC(C)C)c(Cl)cc1Cl	-5.1*	i	i	i	i
COC(=O)c1c(C)[nH]c(C(=O)OCC(=O)N(CC(C)C)c2c(N)n(Cc3ccccc3)c(=O)[nH]c2=O)c1C	i	i	i	i	i
Cc1cccc(C(=O)NC(C(=O)Nc2ccccc2N2CCOCC2)C(C)C)c1 (configuration not stated)	i	i	i	i	i
O=C(Nc1ccccc1-c1ccccc1)NC1CC2CCCC(C1)N2CCc1ccccc1 (configuration not stated)	i	i	-7.1*	i	i
COc1ccc(NC(=O)CC2C(=O)N(c3ccc(Cl)cc3)C(=S)N2NC(=O)c2cccc(F)c2)cc1 (configuration not stated)	i	i	i	i	i
Cc1nc2c(C#N)cnn2c2c1CCN(Cc1ccccc1)N2C	i	i	i	i	i
CC(OC(=O)c1ccc(-c2ccc(O)cc2)cc1)C(=O)NC1CCCCC1C (configuration not stated)	i	i	i	i	i
CCOc1ccccc1Nc1nnc(SCc2nnc(-c3cc(OC)c(OC)c(OC)c3)o2)s1	-6.2*	i	i	i	i
Cc1cc2nc(-c3ccc4c(c3)CCC4)ccn2n1	i	i	i	i	i
C=CCNC(=O)CC(C)C(CCCCC)C(=O)O (configuration not stated)	i	i	i	i	i
Cc1nc2c3cc(Cl)ccc3n(CCN3CCCCC3)c2s1	i	i	i	i	11*
COc1ccc(Oc2ccccc2/C=N/O)cc1	i	i	i	i	i
COc1cc(/C=N/n2cnnc2)ccc1OS(=O)(=O)c1ccccc1[N+](=O)[O-]	-6.6*	i	i	i	i
CN(C)S(=O)(=O)c1cccc(NC(=O)CSc2cccc3cccnc23)c1	i	i	-7.3*	i	i
SMILES	MrgX1 antag	RGS4 block	RGS4 pot	MrgX1 ag	MrgX1 allo act
CCC(=NC(C)c1ccccc1)c1c(O)n(C)c(=O)n(C)c1=O (configuration not stated)	-7.4*	i	i	i	i
CCOC(=O)COc1ccccc1/C=N\NC(=O)c1cc2c(ccc3ccccc32)o1	i	i	-8.8*	i	i
O=C(NCc1ccco1)Nc1ccc(Br)cc1	i	i	i	i	i
Cn1cnc2c1c(=O)n(CC(O)CO)c(=O)n2C (configuration not stated)	i	i	i	i	i
COc1cc(CNC(C)c2ccccc2)cc(Br)c1OCc1ccc(F)cc1 (configuration not stated)	i	i	-8.5*	i	i
COc1ccc(N/C(=C(/C(Cl)=C(Cl)Cl)[N+](=O)[O-])n2nnc3ccccc32)cc1	i	i	i	i	i
CC1(C)CCCN(C(=O)c2ccc3c(c2NCCO)C(=O)c2ccccc2C3=O)C1	i	i	i	i	15*
COc1cc(/C=C2\SC(=S)N(CCC(=O)Nc3cccc(O)c3)C2=O)cc(OC)c1OC	-4.6*	i	-8.1*	i	i
Cc1c(C=O)c2ccccn2c1C(=O)c1ccc(F)cc1	i	i	i	i	i
Cc1cc(C)c2c(=O)n(CC(=O)Nc3cccc(Cl)c3C)sc2n1	i	i	i	i	9.5*
CCC(C)NC(=O)CCSc1ccc(C)cc1 (configuration not stated)	i	i	i	i	i
COc1ccc(/C=C(\NC(=O)c2cccs2)C(=O)Nc2cccc3ccccc23)cc1OC	i	i	i	28*	i
CSc1nc(O)c(C(c2cccc([N+](=O)[O-])c2)c2c(O)nc(SC)[nH]c2=O)c(=O)[nH]1	i	i	i	i	i
COc1ccc(OC(=O)COc2ccc(Cl)cc2)cc1	i	i	i	i	i
CC(C)n1nnc2c(=O)oc3ccccc3c21	i	i	i	i	i
CCn1ncc(/C=C/C(=O)NCc2cn(C)nc2C)c1C	-4.8*	i	i	i	i
Cc1ccc(CCNC(=O)C2CC(c3ccc(C(F)(F)F)cc3)=NO2)cc1 (configuration not stated)	i	i	i	i	i
COc1ccc2sc(N(CCCN(C)C)C(=O)c3ccc(S(=O)(=O)N4CCCC4)cc3)nc2c1	i	i	-7.2*	i	i
Cc1ccc(OCCN2CCN(C(=O)CCC(=O)Nc3nnc(CC(C)C)s3)CC2)cc1	i	i	i	i	i
c1ccc(COc2ccc(OCCN3CCCC3)cc2)cc1	i	i	i	i	i
CCN1C(=O)CC2(C[N+]3(C)CCC2CC3)C1=O (configuration not stated)	i	i	-7.2*	i	i
CCOc1cc(/C=N/Nc2nc(-c3cccc(S(=O)(=O)N4CCCC4)c3)cs2)ccc1O	i	i	-8.8*	i	i
C=CCn1c(CSc2ccccc2[N+](=O)[O-])n[nH]c1=S	i	i	i	i	i
C#CCOCCOCCOCCNc1nc(N2CCN(C(=O)CCCCCCCCCCNC(=O)[C@H]([C@@H](C)CC)n3cc(CCCCCN)nn3)CC2)nc(N2CCN(C(=O)CCCCCCCCCCNC(=O)[C@H](CO)n3cc(CCCCCN)nn3)CC2)n1	i	·	·	108*	i
Cc1ccc(S(=O)(=O)N2[C@@H](c3ccccc3F)C(C(=O)O)=CC[C@H]2c2ccc3c(c2)OCO3)cc1	i	·	·	i	14*
Cc1nn(C)c(C)c1NC(=O)CSc1nc(C2CC2)nc2c1cnn2-c1ccccc1	i	i	i	i	i
CCCOc1ccc(/C=C/c2c([N+](=O)[O-])c(=O)n(C)c(=O)n2C)cc1	i	i	i	i	i
